{
  "source": "ChEMBL document CHEMBL5661979",
  "about": "“Pharmacological inhibition of BMK1 suppresses tumor growth through promyelocytic leukemia protein” (Cancer Cell, 2010)",
  "key": {"[1]": {"biological_target": "Aurora kinase A (Homo sapiens, UniProt O14965)", "sequence (O14965 whole entry)": "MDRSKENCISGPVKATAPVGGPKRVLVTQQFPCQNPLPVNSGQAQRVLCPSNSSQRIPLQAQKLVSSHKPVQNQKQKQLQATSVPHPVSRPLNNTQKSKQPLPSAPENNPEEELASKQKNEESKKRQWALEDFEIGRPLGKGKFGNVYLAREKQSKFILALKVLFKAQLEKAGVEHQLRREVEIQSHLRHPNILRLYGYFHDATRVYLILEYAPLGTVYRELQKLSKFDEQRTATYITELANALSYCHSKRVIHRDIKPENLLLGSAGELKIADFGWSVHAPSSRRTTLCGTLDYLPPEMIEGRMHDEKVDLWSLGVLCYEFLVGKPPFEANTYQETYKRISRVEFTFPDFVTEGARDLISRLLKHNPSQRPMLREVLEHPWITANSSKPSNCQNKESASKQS", "assay": "Inhibition of AURA in human HeLa cells lysate pre incubated for 15 mins followed by ATP acyl phosphate probe addition and measured after 10 mins by LC-MS/MS analysis", "assay_type": "subcellular", "in_short": "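KiNativ-type profiling in HeLa lysate (5 mg/mL total protein). Lysate preincubated 15 min with inhibitor at 50, 10, 2, 0.8 or 0 μM, then ATP or ADP acylphosphate probe added (5 μM final) for 10 min. Reaction stopped with urea and analysed by targeted MS, using up to four fragment ions per kinase peptide-probe conjugate. % inhibition calculated against untreated lysate. Duplicate reactions.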"}, "[2]": {"biological_target": "Casein kinase I isoform alpha (Homo sapiens, UniProt P48729)", "sequence (P48729 whole entry, canonical isoform)": "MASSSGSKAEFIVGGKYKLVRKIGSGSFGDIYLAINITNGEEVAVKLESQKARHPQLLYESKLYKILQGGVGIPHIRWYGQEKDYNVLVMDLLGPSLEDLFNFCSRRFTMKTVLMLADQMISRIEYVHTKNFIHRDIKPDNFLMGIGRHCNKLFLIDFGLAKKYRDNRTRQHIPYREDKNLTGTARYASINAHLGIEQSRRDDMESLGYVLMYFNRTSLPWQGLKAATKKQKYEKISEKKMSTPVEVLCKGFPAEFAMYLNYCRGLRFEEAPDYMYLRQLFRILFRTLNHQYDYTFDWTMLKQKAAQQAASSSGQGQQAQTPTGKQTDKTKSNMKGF", "assay": "Inhibition of CK1alpha in human HeLa cells lysate pre incubated for 15 mins followed by ATP acyl phosphate probe addition and measured after 10 mins by LC-MS/MS analysis", "assay_type": "subcellular"}, "[3]": {"biological_target": "T1, Epidermal growth factor receptor (Homo sapiens, UniProt P00533)", "T1 sequence (P00533 whole entry)": "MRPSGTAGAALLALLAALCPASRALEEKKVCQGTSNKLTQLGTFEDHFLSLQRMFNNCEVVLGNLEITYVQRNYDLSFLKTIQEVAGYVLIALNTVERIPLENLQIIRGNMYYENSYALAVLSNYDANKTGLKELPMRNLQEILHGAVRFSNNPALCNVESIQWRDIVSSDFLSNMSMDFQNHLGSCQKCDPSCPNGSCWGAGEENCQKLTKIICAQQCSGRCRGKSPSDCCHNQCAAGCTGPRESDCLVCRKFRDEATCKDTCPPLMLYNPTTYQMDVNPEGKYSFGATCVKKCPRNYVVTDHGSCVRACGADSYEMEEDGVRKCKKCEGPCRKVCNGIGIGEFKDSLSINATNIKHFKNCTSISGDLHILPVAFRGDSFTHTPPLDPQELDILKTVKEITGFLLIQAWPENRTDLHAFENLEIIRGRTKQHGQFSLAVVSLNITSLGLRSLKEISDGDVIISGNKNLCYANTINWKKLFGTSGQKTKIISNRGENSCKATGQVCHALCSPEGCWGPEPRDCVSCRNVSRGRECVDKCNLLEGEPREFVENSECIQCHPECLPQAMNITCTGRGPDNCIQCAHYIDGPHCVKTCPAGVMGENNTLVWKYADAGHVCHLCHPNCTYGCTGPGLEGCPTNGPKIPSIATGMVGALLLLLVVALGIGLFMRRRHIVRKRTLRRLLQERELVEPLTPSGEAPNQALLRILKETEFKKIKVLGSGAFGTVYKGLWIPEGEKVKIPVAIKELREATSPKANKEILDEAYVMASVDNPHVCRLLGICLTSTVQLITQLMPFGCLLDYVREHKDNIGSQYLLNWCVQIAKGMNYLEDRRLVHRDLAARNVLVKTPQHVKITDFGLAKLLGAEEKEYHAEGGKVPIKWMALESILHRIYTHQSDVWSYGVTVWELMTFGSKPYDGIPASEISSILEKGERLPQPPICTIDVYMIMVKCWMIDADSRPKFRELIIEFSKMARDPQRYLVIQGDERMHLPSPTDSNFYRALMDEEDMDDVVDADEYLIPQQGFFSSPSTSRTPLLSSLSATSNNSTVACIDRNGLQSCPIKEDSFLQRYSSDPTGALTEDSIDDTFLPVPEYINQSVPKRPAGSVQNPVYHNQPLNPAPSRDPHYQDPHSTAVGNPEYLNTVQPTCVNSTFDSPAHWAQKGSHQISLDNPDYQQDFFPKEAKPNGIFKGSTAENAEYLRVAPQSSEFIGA", "assay": "Inhibition of EGFR in human HeLa cells lysate pre incubated for 15 mins followed by ATP acyl phosphate probe addition and measured after 10 mins by LC-MS/MS analysis", "assay_type": "subcellular"}, "[4]": {"biological_target": "Mitogen-activated protein kinase kinase kinase 11 (Homo sapiens, UniProt Q16584)", "assay": "Inhibition of MLK3 in human HeLa cells lysate pre incubated for 15 mins followed by ATP acyl phosphate probe addition and measured after 10 mins by LC-MS/MS analysis", "assay_type": "subcellular"}, "[5]": {"biological_target": "Serine/threonine-protein kinase WNK1 (Homo sapiens, UniProt Q9H4A3)", "assay": "Inhibition of Wnk1 in human HeLa cells lysate pre incubated for 15 mins followed by ATP acyl phosphate probe addition and measured after 10 mins by LC-MS/MS analysis", "assay_type": "subcellular"}, "[6]": {"biological_target": "Macrophage-stimulating protein receptor (Homo sapiens, UniProt Q04912)", "sequence (Q04912 25-304 limits assumed)": "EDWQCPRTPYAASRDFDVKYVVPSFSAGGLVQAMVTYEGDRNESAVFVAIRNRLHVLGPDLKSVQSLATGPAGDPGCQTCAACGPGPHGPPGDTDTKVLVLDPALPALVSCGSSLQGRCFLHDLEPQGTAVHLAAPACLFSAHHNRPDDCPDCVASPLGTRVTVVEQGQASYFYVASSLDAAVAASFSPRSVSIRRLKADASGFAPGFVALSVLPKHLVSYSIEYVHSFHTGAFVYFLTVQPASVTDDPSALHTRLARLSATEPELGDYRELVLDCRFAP", "sequence (Q04912 310-1400 limits assumed)": "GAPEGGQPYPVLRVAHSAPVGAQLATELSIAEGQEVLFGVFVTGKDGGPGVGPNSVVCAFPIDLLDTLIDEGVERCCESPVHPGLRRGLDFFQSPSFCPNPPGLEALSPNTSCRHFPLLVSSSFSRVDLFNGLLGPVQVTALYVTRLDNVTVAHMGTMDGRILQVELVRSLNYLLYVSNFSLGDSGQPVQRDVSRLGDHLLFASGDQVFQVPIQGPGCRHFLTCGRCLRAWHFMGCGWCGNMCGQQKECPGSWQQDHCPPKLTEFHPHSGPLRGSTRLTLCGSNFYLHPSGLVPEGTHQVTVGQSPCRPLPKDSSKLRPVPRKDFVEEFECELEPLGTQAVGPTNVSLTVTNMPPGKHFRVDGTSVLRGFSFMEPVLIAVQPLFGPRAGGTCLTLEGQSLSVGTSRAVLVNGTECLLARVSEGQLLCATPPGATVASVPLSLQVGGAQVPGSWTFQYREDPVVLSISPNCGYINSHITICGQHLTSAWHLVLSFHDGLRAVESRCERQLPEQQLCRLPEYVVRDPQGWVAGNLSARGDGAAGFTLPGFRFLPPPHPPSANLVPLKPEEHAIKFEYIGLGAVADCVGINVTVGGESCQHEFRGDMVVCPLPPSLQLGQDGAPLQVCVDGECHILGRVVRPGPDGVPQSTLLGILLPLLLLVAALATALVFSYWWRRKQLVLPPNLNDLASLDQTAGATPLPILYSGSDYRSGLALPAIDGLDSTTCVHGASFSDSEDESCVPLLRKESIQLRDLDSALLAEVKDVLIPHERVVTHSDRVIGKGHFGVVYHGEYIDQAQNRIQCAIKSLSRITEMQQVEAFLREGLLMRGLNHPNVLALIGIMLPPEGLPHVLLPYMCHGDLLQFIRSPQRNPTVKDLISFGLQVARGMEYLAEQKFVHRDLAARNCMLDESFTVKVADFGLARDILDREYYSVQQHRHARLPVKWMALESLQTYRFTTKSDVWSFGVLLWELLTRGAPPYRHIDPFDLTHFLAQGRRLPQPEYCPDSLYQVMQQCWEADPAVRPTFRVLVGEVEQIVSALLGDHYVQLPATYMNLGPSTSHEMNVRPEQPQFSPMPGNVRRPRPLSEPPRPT", "assay": "Inhibition of RON in human HeLa cells lysate at 10 uM pre incubated for 15 mins followed by ADP acyl phosphate probe addition and measured after 10 mins by LC-MS/MS analysis relative to control", "assay_type": "subcellular", "details": "time 25.0 min"}, "[7]": {"assay": "Inhibition of KHS1/2 in human HeLa cells lysate at 50 uM pre incubated for 15 mins followed by ATP acyl phosphate probe addition and measured after 10 mins by LC-MS/MS analysis relative to control", "details": "25 min, condition cancer"}, "[8]": {"biological_target": "Mitogen-activated protein kinase 14 (Homo sapiens, UniProt Q16539)", "sequence (Q16539 whole entry)": "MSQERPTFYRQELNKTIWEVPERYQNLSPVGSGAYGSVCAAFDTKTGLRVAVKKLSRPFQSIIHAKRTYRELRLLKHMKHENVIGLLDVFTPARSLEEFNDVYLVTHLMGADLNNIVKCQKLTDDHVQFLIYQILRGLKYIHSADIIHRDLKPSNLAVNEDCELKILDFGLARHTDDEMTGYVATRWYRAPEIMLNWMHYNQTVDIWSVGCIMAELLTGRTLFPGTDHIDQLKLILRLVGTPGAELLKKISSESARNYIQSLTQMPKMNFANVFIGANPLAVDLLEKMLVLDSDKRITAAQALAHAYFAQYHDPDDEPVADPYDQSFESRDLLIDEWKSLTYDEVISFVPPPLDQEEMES", "assay": "Inhibition of P38alpha interaction site in human HeLa cells lysate at 50 uM pre incubated for 15 mins followed by ATP acyl phosphate probe addition and measured after 10 mins by LC-MS/MS analysis relative to control", "assay_type": "subcellular", "details": "time 25.0 min"}, "[9]": {"biological_target": "T2, Serine/threonine-protein kinase TAO2 (Homo sapiens) (UniProt Q9UL54)", "T2 sequence (whole entry)": "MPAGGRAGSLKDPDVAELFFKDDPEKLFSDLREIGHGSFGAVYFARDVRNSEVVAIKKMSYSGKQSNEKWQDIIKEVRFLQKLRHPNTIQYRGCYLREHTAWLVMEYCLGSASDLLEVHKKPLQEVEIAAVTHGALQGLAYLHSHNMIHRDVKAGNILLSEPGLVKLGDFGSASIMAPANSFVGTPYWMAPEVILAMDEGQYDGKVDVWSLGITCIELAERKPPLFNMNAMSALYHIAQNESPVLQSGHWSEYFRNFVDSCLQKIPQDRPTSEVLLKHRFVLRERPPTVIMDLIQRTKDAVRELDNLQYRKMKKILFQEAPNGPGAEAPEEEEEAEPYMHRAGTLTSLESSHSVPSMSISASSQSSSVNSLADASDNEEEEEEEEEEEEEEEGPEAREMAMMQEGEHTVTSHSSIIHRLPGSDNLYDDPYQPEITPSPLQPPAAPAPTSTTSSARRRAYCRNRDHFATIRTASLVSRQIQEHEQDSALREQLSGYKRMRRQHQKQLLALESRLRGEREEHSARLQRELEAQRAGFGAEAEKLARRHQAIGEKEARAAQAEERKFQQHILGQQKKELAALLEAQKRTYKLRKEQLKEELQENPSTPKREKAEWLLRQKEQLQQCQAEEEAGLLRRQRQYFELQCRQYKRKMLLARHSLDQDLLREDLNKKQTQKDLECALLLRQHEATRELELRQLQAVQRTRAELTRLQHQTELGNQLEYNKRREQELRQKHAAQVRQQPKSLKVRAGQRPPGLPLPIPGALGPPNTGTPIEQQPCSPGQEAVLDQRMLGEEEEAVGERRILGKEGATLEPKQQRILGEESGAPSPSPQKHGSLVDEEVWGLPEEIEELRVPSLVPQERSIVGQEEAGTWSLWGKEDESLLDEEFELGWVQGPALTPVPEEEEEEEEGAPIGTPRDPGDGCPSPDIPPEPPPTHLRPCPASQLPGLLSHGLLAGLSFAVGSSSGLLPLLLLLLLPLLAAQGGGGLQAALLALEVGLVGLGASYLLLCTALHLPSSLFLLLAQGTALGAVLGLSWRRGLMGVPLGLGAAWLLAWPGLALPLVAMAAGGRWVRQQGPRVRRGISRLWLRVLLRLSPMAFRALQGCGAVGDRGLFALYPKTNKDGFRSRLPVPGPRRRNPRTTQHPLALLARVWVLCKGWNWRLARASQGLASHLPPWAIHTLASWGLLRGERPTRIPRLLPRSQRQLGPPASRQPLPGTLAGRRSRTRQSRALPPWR", "assay": "Inhibition of TAO2 in human HeLa cells lysate at 10 uM pre incubated for 15 mins followed by ATP acyl phosphate probe addition and measured after 10 mins by LC-MS/MS analysis relative to control", "assay_type": "subcellular", "details": "time 25.0 min"}, "[10]": {"biological_target": "Cyclin-dependent kinase 9 (Homo sapiens, UniProt P50750)", "sequence (P50750 whole entry)": "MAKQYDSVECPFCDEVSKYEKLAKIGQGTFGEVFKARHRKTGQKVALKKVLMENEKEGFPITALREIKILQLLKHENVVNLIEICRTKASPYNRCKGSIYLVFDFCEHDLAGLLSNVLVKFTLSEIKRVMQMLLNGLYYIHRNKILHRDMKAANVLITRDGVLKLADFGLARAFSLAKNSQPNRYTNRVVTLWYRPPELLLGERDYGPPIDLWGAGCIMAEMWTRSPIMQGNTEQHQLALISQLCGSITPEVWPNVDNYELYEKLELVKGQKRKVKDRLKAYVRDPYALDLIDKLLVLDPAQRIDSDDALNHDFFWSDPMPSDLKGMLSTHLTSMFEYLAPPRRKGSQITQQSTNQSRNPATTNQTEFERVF", "assay": "Inhibition of CDK9 in human HeLa cells lysate at 10 uM pre incubated for 15 mins followed by ATP acyl phosphate probe addition and measured after 10 mins by LC-MS/MS analysis relative to control", "assay_type": "subcellular", "details": "time 25.0 min", "in_short": "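KiNativ profiling in HeLa lysate (5 mg/mL total protein). Lysate incubated 15 min with inhibitor at 50, 10, 2, 0.8 or 0 μM. ATP or ADP acylphosphate probe then added (5 μM final) and reacted 10 min. Reaction stopped with urea and analysed by targeted MS, using up to four fragment ions per kinase peptide-probe conjugate. % inhibition taken against untreated lysate. Run in duplicate.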"}, "[11]": {"biological_target": "Cyclin-dependent kinase 11B (Homo sapiens, UniProt P21127)", "sequence (P21127 whole entry)": "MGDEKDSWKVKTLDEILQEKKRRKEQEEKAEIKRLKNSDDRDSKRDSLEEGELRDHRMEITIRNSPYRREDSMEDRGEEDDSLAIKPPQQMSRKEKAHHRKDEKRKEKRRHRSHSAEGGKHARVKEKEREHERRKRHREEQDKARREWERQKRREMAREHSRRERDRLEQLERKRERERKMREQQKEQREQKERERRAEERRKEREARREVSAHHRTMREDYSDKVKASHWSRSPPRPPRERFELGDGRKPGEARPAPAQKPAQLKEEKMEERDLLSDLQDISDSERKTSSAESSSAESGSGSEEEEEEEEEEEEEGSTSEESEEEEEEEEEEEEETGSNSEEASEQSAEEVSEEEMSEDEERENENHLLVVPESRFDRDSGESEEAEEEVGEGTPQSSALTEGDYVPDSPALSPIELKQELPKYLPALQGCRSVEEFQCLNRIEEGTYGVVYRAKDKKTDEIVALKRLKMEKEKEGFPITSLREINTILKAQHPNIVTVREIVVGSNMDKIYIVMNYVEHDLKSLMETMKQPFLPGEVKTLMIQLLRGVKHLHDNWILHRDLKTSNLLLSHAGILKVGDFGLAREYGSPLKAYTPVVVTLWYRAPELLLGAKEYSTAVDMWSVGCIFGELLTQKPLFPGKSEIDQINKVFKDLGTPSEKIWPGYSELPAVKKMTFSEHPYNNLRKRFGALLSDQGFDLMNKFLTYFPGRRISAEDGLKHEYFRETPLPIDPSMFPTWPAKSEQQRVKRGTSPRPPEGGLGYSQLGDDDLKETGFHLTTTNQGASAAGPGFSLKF", "assay": "Inhibition of PITSLRE in human HeLa cells lysate at 10 uM pre incubated for 15 mins followed by ATP acyl phosphate probe addition and measured after 10 mins by LC-MS/MS analysis relative to control", "assay_type": "subcellular", "details": "time 25.0 min"}, "[12]": {"biological_target": "T1, Epidermal growth factor receptor", "assay": "Inhibition of EGFR in human HeLa cells lysate at 2 uM pre incubated for 15 mins followed by ATP acyl phosphate probe addition and measured after 10 mins by LC-MS/MS analysis relative to control", "assay_type": "subcellular", "details": "time 25.0 min"}, "[13]": {"biological_target": "Serine/threonine-protein kinase mTOR (Homo sapiens, UniProt P42345)", "assay": "Inhibition of FRAP in human HeLa cells lysate at 2 uM pre incubated for 15 mins followed by ATP acyl phosphate probe addition and measured after 10 mins by LC-MS/MS analysis relative to control", "assay_type": "subcellular", "details": "time 25.0 min"}, "[14]": {"assay": "Plasma concentration in Sprague-Dawley rat at 2 mg/kg, po measured after 8 hrs by LC-MS/MS analysis", "assay_type": "ADME, organism-based"}},
  "data": [
    {"smiles": "CCOc1cc(N2CCC(O)CC2)ccc1Nc1ncc2c(n1)N(C)c1ccccc1C(=O)N2C", "values": [
      {"measurement": "IC50", "setting": "[1]", "value": "> 50", "unit": "µM"},
      {"measurement": "IC50", "setting": "[2]", "value": "> 50", "unit": "µM"},
      {"measurement": "IC50", "setting": "[3]", "value": "> 50", "unit": "µM"},
      {"measurement": "IC50", "setting": "[4]", "value": "> 50", "unit": "µM"},
      {"measurement": "IC50", "setting": "[5]", "value": "> 50", "unit": "µM"},
      {"measurement": "inhibition", "setting": "[6]", "value": 24.9, "unit": "%"},
      {"measurement": "inhibition at 50 µM", "setting": "[7]", "value": 2.5, "unit": "%"},
      {"measurement": "inhibition", "setting": "[8]", "value": -2.5, "unit": "%"},
      {"measurement": "inhibition", "setting": "[9]", "value": 3.3, "unit": "%"},
      {"measurement": "inhibition", "setting": "[10]", "value": -4.1, "unit": "%"},
      {"measurement": "inhibition", "setting": "[11]", "value": 0.3, "unit": "%"},
      {"measurement": "inhibition", "setting": "[12]", "value": 2.5, "unit": "%"},
      {"measurement": "inhibition", "setting": "[13]", "value": 4.6, "unit": "%"},
      {"measurement": "concentration at 8 h", "setting": "[14]", "value": 34, "unit": "nM"}
    ]}
  ]
}
